The nature of series [1]: Metabolic stability in human serum assessed as full length product remaining after 10 mins by HPLC. The format is ADME, cell-free. The settings on record: read-out: Stability. Put shortly: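 About 0.5 A260 units compound in 1% human serum in PBS, 37 °C; aliquot taken at 10 min, analysed by anion-exchange HPLC for percent intact full-length product.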
Series [2] addresses T1, Toll-like receptor 7 (Homo sapiens) (UniProt Q9NYK1).
T1 sequence (whole entry): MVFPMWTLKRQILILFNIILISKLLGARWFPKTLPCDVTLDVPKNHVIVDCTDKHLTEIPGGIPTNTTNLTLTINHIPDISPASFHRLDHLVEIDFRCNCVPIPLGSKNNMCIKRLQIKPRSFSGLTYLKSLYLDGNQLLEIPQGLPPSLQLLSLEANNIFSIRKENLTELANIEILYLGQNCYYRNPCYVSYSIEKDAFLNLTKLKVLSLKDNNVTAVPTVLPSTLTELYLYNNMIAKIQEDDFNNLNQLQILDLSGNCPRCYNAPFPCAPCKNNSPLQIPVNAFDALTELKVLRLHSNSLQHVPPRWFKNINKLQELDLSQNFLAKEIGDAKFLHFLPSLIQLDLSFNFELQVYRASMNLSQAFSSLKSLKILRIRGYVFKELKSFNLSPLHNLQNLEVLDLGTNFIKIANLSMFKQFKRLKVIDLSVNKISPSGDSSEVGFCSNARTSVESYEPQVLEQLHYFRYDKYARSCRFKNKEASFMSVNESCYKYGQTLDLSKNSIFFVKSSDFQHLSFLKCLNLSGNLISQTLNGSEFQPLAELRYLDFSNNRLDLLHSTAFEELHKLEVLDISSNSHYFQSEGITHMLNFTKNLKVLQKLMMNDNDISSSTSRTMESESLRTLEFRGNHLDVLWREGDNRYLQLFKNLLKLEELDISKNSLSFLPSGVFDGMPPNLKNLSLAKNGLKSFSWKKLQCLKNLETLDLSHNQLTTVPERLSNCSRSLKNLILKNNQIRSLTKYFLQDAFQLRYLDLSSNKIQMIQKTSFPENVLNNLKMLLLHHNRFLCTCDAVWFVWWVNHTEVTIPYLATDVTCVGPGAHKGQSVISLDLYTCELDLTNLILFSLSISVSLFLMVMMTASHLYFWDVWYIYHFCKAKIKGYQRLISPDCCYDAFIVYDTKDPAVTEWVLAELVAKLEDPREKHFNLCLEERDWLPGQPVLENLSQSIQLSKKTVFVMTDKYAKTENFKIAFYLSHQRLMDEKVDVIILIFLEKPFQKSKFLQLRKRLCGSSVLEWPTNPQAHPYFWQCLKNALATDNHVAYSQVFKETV
Kind of series: Activation of human TLR7 expressed in HEK293XL assessed as fold induction of NF-kappaB activity at 50 ug/ml after 18 hrs by reporter gene assay relative to control. Put shortly: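 HEK293 cells stably expressing human TLR7 or TLR8, transiently transfected with SEAP reporter plasmid; medium replaced, SIMRA compounds added, 18 h incubation. Supernatant SEAP measured by QuantiBlue; expressed as fold increase in NF-κB activity over PBS control. Tabulated data at 50 μg/mL, representative of three independent experiments.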
A general note: In a reporter assay the amount or activity of a reporter protein is the signal.

For the next series, the species on record is Homo sapiens. Briefly: Ratio of human TLR7 activity to human TLR8 activity. Put shortly:
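TLR7/TLR8 ratio computed from fold NF-κB (SEAP reporter) activation in HEK293 cells stably expressing human TLR7 versus TLR8, compounds at 50 μg/mL, 18 h exposure; representative of three independent experiments.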

Series [3] addresses Toll-like receptor 3 (Homo sapiens) (UniProt O15455). Kind of series: Activation of human TLR3 expressed in HEK293 assessed as induction of NF-kappaB activity reporter gene assay. In kind it is cell-based.

This is an account of results in ChEMBL document CHEMBL1154352, “Toll-like receptor 7 selective synthetic oligoribonucleotide agonists: synthesis and structure-activity relationship studies” (J Med Chem, 2009).

Each structure is given as a SMILES string. Activity calls are given as the source filed them. The calls are words filed in the database; no cut-off is given here.

Toll-like receptor 3 (Homo sapiens), sequence (O15455 whole entry): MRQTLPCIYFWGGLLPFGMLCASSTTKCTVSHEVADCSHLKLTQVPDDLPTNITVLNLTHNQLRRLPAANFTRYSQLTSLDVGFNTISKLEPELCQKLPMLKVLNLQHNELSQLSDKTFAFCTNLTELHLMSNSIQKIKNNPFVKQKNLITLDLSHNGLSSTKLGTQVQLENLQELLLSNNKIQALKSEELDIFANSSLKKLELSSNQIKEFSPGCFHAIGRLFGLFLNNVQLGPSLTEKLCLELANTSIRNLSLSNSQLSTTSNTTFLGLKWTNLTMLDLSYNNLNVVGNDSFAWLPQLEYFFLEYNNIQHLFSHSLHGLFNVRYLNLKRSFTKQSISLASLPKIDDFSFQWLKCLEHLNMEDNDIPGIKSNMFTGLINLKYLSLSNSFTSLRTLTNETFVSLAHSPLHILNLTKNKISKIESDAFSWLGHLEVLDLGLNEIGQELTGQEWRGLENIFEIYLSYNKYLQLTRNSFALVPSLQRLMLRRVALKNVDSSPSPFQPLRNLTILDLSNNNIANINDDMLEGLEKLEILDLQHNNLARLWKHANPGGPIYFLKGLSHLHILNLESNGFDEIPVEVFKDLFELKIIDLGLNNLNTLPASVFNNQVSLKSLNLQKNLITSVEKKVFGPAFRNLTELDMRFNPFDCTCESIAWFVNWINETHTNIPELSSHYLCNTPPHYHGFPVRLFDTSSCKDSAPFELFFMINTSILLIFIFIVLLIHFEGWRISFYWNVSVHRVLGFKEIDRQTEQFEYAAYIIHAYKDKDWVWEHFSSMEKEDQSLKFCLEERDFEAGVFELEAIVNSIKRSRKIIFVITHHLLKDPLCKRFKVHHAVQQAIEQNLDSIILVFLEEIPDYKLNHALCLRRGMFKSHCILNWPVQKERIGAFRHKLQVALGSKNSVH

Regarding `Nc1ccn([C@@H]2O[C@H](COP(=O)(S)O[C@H]3[C@@H](O)[C@H](n4cnc5c(N)ncnc54)O[C@@H]3CO)[C@@H](OP(=O)(S)OC[C@H]3O[C@@H](n4ccc(=O)[nH]c4=O)[C@H](O)[C@@H]3OP(=O)(S)OC[C@H]3O[C@@H](n4ccc(=O)[nH]c4=O)[C@H](O)[C@@H]3OP(=O)(S)OC[C@H]3O[C@@H](n4ccc5c(=O)[nH]c(N)nc54)[C@H](O)[C@@H]3OP(=O)(S)OC[C@H]3O[C@@H](n4cnc5c(N)ncnc54)[C@H](O)[C@@H]3OP(=O)(S)OC[C@H]3O[C@@H](n4ccc(N)nc4=O)[C@H](O)[C@@H]3OP(=O)(S)OC[C@H]3O[C@@H](n4ccc(=O)[nH]c4=O)[C@H](O)[C@@H]3OP(=O)(S)OC[C@H]3O[C@@H](n4ccc(=O)[nH]c4=O)[C@H](O)[C@@H]3OP(=O)(S)OC[C@H]3O[C@@H](n4ccc5c(=O)[nH]c(N)nc54)[C@H](O)[C@@H]3OP(=O)(S)OC[C@H]3O[C@@H](n4cnc5c(N)ncnc54)[C@H](O)[C@@H]3OP(=O)(S)OCC(O)COP(=O)(S)O[C@H]3[C@@H](O)[C@H](n4cnc5c(N)ncnc54)O[C@@H]3COP(=O)(S)O[C@H]3[C@@H](O)[C@H](n4ccc5c(=O)[nH]c(N)nc54)O[C@@H]3COP(=O)(S)O[C@H]3[C@@H](O)[C@H](n4ccc(=O)[nH]c4=O)O[C@@H]3COP(=O)(S)O[C@H]3[C@@H](O)[C@H](n4ccc(=O)[nH]c4=O)O[C@@H]3COP(=O)(S)O[C@H]3[C@@H](O)[C@H](n4ccc(N)nc4=O)O[C@@H]3COP(=O)(S)O[C@H]3[C@@H](O)[C@H](n4cnc5c(N)ncnc54)O[C@@H]3COP(=O)(S)O[C@H]3[C@@H](O)[C@H](n4ccc5c(=O)[nH]c(N)nc54)O[C@@H]3COP(=O)(S)O[C@H]3[C@@H](O)[C@H](n4ccc(=O)[nH]c4=O)O[C@@H]3COP(=O)(S)O[C@H]3[C@@H](O)[C@H](n4ccc(=O)[nH]c4=O)O[C@@H]3COP(=O)(S)O[C@H]3[C@@H](O)[C@H](n4ccc(N)nc4=O)O[C@@H]3COP(=O)(S)O[C@H]3[C@@H](O)[C@H](n4cnc5c(N)ncnc54)O[C@@H]3CO)[C@H]2O)c(=O)n1` (some centres not stated), the remaining at 10 min in series [1] is 87%. For the same compound, in series [2], the fold change (FC) is 9.1. For the same compound, in the series listed under Homo sapiens, the Ratio stood at 6.5. In addition, the outcome in series [3] was inactive.
The matching figures for `Nc1ccn([C@@H]2O[C@H](COP(=O)(S)O[C@H]3[C@@H](O)[C@H](n4cnc5c(N)ncnc54)O[C@@H]3COP(=O)(S)O[C@H]3[C@@H](O)[C@H](n4cnc5c(N)ncnc54)O[C@@H]3CO)[C@@H](OP(=O)(S)OC[C@H]3O[C@@H](n4ccc(=O)[nH]c4=O)[C@H](O)[C@@H]3OP(=O)(S)OC[C@H]3O[C@@H](n4ccc5c(=O)[nH]c(N)nc54)[C@H](O)[C@@H]3OP(=O)(S)OC[C@H]3O[C@@H](n4cnc5c(N)ncnc54)[C@H](O)[C@@H]3OP(=O)(S)OC[C@H]3O[C@@H](n4cnc5c(N)ncnc54)[C@H](O)[C@@H]3OP(=O)(S)OC[C@H]3O[C@@H](n4ccc5c(=O)[nH]c(N)nc54)[C@H](O)[C@@H]3OP(=O)(S)OC[C@H]3O[C@@H](n4ccc(N)nc4=O)[C@H](O)[C@@H]3OP(=O)(S)OC[C@H]3O[C@@H](n4ccc(=O)[nH]c4=O)[C@H](O)[C@@H]3OP(=O)(S)OC[C@H]3O[C@@H](n4ccc5c(=O)[nH]c(N)nc54)[C@H](O)[C@@H]3OP(=O)(S)OCC(O)COP(=O)(S)O[C@H]3[C@@H](O)[C@H](n4ccc5c(=O)[nH]c(N)nc54)O[C@@H]3COP(=O)(S)O[C@H]3[C@@H](O)[C@H](n4ccc(=O)[nH]c4=O)O[C@@H]3COP(=O)(S)O[C@H]3[C@@H](O)[C@H](n4ccc(N)nc4=O)O[C@@H]3COP(=O)(S)O[C@H]3[C@@H](O)[C@H](n4ccc5c(=O)[nH]c(N)nc54)O[C@@H]3COP(=O)(S)O[C@H]3[C@@H](O)[C@H](n4cnc5c(N)ncnc54)O[C@@H]3COP(=O)(S)O[C@H]3[C@@H](O)[C@H](n4cnc5c(N)ncnc54)O[C@@H]3COP(=O)(S)O[C@H]3[C@@H](O)[C@H](n4ccc5c(=O)[nH]c(N)nc54)O[C@@H]3COP(=O)(S)O[C@H]3[C@@H](O)[C@H](n4ccc(=O)[nH]c4=O)O[C@@H]3COP(=O)(S)O[C@H]3[C@@H](O)[C@H](n4ccc(N)nc4=O)O[C@@H]3COP(=O)(S)O[C@H]3[C@@H](O)[C@H](n4cnc5c(N)ncnc54)O[C@@H]3COP(=O)(S)O[C@H]3[C@@H](O)[C@H](n4cnc5c(N)ncnc54)O[C@@H]3CO)[C@H]2O)c(=O)n1` (some centres not stated): 76%, 18.4, 30.7 and “inactive”.
The matching figures for `Nc1ccn([C@@H]2O[C@H](COP(=O)(S)O[C@H]3[C@@H](O)[C@H](n4cnc5c(N)ncnc54)O[C@@H]3COP(=O)(S)O[C@H]3[C@@H](O)[C@H](n4ccc5c(=O)[nH]c(N)nc54)O[C@@H]3COP(=O)(S)O[C@H]3[C@@H](O)[C@H](n4ccc(N)nc4=O)O[C@@H]3COP(=O)(S)O[C@H]3[C@@H](O)[C@H](n4ccc5c(=O)[nH]c(N)nc54)O[C@@H]3COP(=O)(S)O[C@H]3[C@@H](O)[C@H](n4ccc(=O)[nH]c4=O)O[C@@H]3COP(=O)(S)O[C@H]3[C@@H](O)[C@H](n4ccc5c(=O)[nH]c(N)nc54)O[C@@H]3COP(=O)(S)O[C@H]3[C@@H](O)[C@H](n4cnc5c(N)ncnc54)O[C@@H]3COP(=O)(S)O[C@H]3[C@@H](O)[C@H](n4cnc5c(N)ncnc54)O[C@@H]3CO)[C@@H](OP(=O)(S)OC[C@H]3O[C@@H](n4ccc(=O)[nH]c4=O)[C@H](O)[C@@H]3OP(=O)(S)OC[C@H]3O[C@@H](n4ccc(=O)[nH]c4=O)[C@H](O)[C@@H]3OP(=O)(S)OCC(O)COP(=O)(S)O[C@H]3[C@@H](O)[C@H](n4ccc(=O)[nH]c4=O)O[C@@H]3COP(=O)(S)O[C@H]3[C@@H](O)[C@H](n4ccc(=O)[nH]c4=O)O[C@@H]3COP(=O)(S)O[C@H]3[C@@H](O)[C@H](n4ccc(N)nc4=O)O[C@@H]3COP(=O)(S)O[C@H]3[C@@H](O)[C@H](n4cnc5c(N)ncnc54)O[C@@H]3COP(=O)(S)O[C@H]3[C@@H](O)[C@H](n4ccc5c(=O)[nH]c(N)nc54)O[C@@H]3COP(=O)(S)O[C@H]3[C@@H](O)[C@H](n4ccc(N)nc4=O)O[C@@H]3COP(=O)(S)O[C@H]3[C@@H](O)[C@H](n4ccc5c(=O)[nH]c(N)nc54)O[C@@H]3COP(=O)(S)O[C@H]3[C@@H](O)[C@H](n4ccc(=O)[nH]c4=O)O[C@@H]3COP(=O)(S)O[C@H]3[C@@H](O)[C@H](n4ccc5c(=O)[nH]c(N)nc54)O[C@@H]3COP(=O)(S)O[C@H]3[C@@H](O)[C@H](n4cnc5c(N)ncnc54)O[C@@H]3COP(=O)(S)O[C@H]3[C@@H](O)[C@H](n4cnc5c(N)ncnc54)O[C@@H]3CO)[C@H]2O)c(=O)n1` (some centres not stated): 79%, 20.7, 41.4 and “inactive”.
